Active and inactive are the calls of the source. The rule behind the calls is not given here.
Legend:
[1] = Antiinflammatory activity in rat polymorphonuclear leukocytes assessed as inhibition of platelet-activating factor-induced glucuronidase release at 10 uM preincubated for 15 mins before challenge by spectrophotometry; type: functional
[2] = test system: A549; test: Cytotoxicity against human A549 cells at 10 uM after 96 hrs by MTT assay; type: functional, cell-based
[3] = test system: BGC-823; test: Cytotoxicity against human BGC823 cells at 10 uM after 96 hrs by MTT assay; type: functional, cell-based
[4] = test system: MCF7; test: Cytotoxicity against human MCF7 cells at 10 uM after 96 hrs by MTT assay; type: functional, cell-based
[5] = test system: Bel-7402; test: Cytotoxicity against human Bel7402 cells at 10 uM after 96 hrs by MTT assay; type: functional, cell-based
[6] = test system: KETR3; test: Cytotoxicity against human Ketr3 cells at 10 uM after 96 hrs by MTT assay; type: functional, cell-based
[7] = test system: HCT-8; test: Cytotoxicity against human HCT8 cells at 10 uM after 96 hrs by MTT assay; type: functional, cell-based
[8] = test system: PC-12; test: Neuroprotective activity against glutamate-induced neurotoxicity in rat PC12 cells at 10 uM preincubated for 24 hrs prior challenge measured after 24 hrs by MTT assay; type: functional, cell-based
[9] = test system: Liver microsomes; test: Antioxidant activity against Fe2+-cystine induced lipid peroxidation in rat liver microsomes at 10 uM; type: functional; conditions: Microsome
[10] = molecular target: T1, Tyrosine-protein phosphatase non-receptor type 1 (Homo sapiens) (UniProt P18031); test: Inhibition of GST-tagged human PTP1B PTPase activity using p-NPP as substrate at 10 uM after 10 mins by spectrophotometry
T1 sequence (whole entry): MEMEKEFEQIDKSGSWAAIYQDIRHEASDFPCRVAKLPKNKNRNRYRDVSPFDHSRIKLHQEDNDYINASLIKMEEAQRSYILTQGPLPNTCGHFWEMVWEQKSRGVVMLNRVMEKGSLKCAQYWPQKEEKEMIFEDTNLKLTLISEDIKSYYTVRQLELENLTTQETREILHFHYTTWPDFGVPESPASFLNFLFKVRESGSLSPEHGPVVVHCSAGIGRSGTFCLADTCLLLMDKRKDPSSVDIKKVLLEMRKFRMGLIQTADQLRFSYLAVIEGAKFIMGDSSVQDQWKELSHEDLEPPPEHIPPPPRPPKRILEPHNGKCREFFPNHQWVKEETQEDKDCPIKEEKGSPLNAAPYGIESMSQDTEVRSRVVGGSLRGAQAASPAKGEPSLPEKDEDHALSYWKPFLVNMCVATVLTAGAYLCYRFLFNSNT

[11] = test system: Human immunodeficiency virus 1; test: Antiviral activity against HIV1 infected in 293T cells at 10 uM pretreated for 15 mins prior infection measured after 48 hrs by luciferase reporter gene assay; type: functional, organism-based
[12] = molecular target: Signal transducer and activator of transcription 3 (Homo sapiens) (UniProt P40763); test: Inhibition of STAT-3 activity in HELF cells at 10 uM; type: cell-based
Chain of Signal transducer and activator of transcription 3 (Homo sapiens) (P40763 whole entry): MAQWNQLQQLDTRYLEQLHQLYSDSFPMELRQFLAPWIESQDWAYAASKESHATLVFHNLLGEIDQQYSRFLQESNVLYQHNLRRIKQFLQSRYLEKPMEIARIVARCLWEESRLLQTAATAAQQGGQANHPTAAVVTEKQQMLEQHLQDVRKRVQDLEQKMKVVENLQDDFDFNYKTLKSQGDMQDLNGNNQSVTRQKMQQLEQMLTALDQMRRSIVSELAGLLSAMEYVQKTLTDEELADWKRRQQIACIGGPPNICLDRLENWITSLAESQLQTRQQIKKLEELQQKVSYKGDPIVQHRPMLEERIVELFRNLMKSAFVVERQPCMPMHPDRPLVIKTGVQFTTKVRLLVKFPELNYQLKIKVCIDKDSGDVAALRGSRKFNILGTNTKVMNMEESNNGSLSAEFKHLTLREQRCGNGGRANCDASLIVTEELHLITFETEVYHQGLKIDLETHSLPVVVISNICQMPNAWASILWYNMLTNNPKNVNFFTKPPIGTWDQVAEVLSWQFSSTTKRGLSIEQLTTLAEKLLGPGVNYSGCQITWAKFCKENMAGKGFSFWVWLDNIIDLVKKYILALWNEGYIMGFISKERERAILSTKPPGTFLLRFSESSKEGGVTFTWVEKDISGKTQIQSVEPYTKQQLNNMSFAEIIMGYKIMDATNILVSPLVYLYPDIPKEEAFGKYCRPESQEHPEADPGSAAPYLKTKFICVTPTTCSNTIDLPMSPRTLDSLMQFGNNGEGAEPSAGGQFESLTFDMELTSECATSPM
Outline: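 HELF cells grown in DMEM with 10% FCS under humidified 5% CO2, transfected with pSTAT-3-TA-luc firefly luciferase reporter plasmid by lipofectamine 2000. After 24 h, treated in 5% FBS with compound or DMSO for 24 h. Luciferase activity read in cell lysates by luminometer; activity expressed relative to DMSO-treated transfected cells set at 100%.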

Row | inhibition [10] | inhibition [12] [%] | Structure (SMILES) | inhibition at 10 µM [1] [%] | Activity [2] | Activity [3] | Activity [4] | Activity [5] | Activity [6] | Activity [7] | Activity [8] | Activity [9] | Activity [11]
1 | inactive |  | C=C[C@H]1[C@H](O[C@@H]2O[C@H](CO)[C@@H](O)[C@H](O)[C@H]2O)OC=C(C(=O)O)[C@H]1/C=C/c1cc(C(=O)[O-])c[n+](CCCC(=O)O)c1 [DEMETHYL LONIJAPOSIDE A] | < 30 | inactive | inactive | inactive | inactive | inactive | inactive | inactive | inactive | inactive
2 |  |  | C[C@@H]1C(=O)O[C@H]2[C@H](O)[C@@]34[C@H]5C[C@@H](C(C)(C)C)[C@]36[C@@H](OC(=O)[C@@H]6O)O[C@@]4(C(=O)O5)[C@@]12O [GINKOLIDE B] | 84.3 |  |  |  |  |  |  |  |  | 
3 | inactive |  | C=C[C@H]1[C@H](O[C@@H]2O[C@H](CO)[C@@H](O)[C@H](O)[C@H]2O)OC=C(C(=O)OC)[C@H]1/C=C/c1cc(C(=O)[O-])c[n+](CC)c1 [LONIJAPOSIDE E] | < 30 | inactive | inactive | inactive | inactive | inactive | inactive | inactive | inactive | inactive
4 | inactive |  | C=C[C@H]1[C@H](O[C@@H]2O[C@H](CO)[C@@H](O)[C@H](O)[C@H]2O)OC=C(C(=O)O)[C@H]1/C=C/c1cc(C(=O)[O-])c[n+](CC)c1 [LONIJAPOSIDE F] | 87.6 | inactive | inactive | inactive | inactive | inactive | inactive | inactive | inactive | inactive
5 | inactive |  | C=C[C@H]1[C@H](O[C@@H]2O[C@H](CO)[C@@H](O)[C@H](O)[C@H]2O)OC=C(C(=O)OC)[C@H]1/C=C/c1cc(C(=O)[O-])c[n+](C)c1 [LONIJAPOSIDE G] | < 30 | inactive | inactive | inactive | inactive | inactive | inactive | inactive | inactive | inactive
6 | inactive |  | C=C[C@@H]1/C(=C\Cc2cc(C(=O)[O-])c[n+](CCCC(=O)O)c2)C(C(=O)OC)=CO[C@H]1O[C@@H]1O[C@H](CO)[C@@H](O)[C@H](O)[C@H]1O [LONIJAPOSIDE H] | 68.6 | inactive | inactive | inactive | inactive | inactive | inactive | inactive | inactive | inactive
7 | inactive |  | C=C[C@H]1[C@H](O[C@@H]2O[C@H](CO)[C@@H](O)[C@H](O)[C@H]2O)OC=C(C(=O)[O-])[C@H]1/C=C/c1ccc[n+](CCO)c1 [LONIJAPOSIDE I] | 72.1 | inactive | inactive | inactive | inactive | inactive | inactive | inactive | inactive | inactive
8 | inactive |  | C=C[C@H]1[C@H](O[C@@H]2O[C@H](CO)[C@@H](O)[C@H](O)[C@H]2O)OC=C(C(=O)OC)[C@H]1/C=C/c1ccc[n+](CCO)c1 [LONIJAPOSIDE J] | < 30 | inactive | inactive | inactive | inactive | inactive | inactive | inactive | inactive | inactive
9 | inactive |  | C=C[C@H]1[C@H](O[C@@H]2O[C@H](CO)[C@@H](O)[C@H](O)[C@H]2O)OC=C(C(=O)[O-])[C@H]1/C=C/c1ccc[n+](CC(=O)O)c1 [LONIJAPOSIDE K] | 54.6 | inactive | inactive | inactive | inactive | inactive | inactive | inactive | inactive | inactive
10 | inactive |  | C=C[C@H]1[C@H](O[C@@H]2O[C@H](CO)[C@@H](O)[C@H](O)[C@H]2O)OC=C(C(=O)[O-])[C@H]1/C=C/c1ccc[n+](CCC(=O)O)c1 [LONIJAPOSIDE L] | < 30 | inactive | inactive | inactive | inactive | inactive | inactive | inactive | inactive | inactive
11 | inactive |  | C=C[C@H]1[C@H](O[C@@H]2O[C@H](CO)[C@@H](O)[C@H](O)[C@H]2O)OC=C(C(=O)[O-])[C@H]1/C=C/c1ccc[n+](CCCC(=O)O)c1 [LONIJAPOSIDE M] | < 30 | inactive | inactive | inactive | inactive | inactive | inactive | inactive | inactive | inactive
12 | inactive |  | C=C[C@H]1[C@H](O[C@@H]2O[C@H](CO)[C@@H](O)[C@H](O)[C@H]2O)OC=C(C(=O)OC)[C@H]1/C=C/c1ccc[n+](CCCC(=O)[O-])c1 [LONIJAPOSIDE N] | < 30 | inactive | inactive | inactive | inactive | inactive | inactive | inactive | inactive | inactive
13 | inactive | 45.7 | O=C(O)C1=CO[C@@H](O[C@@H]2O[C@H](CO)[C@@H](O)[C@H](O)[C@H]2O)[C@H]2[C@@H]1C[C@@H]1C[C@H]2OC=C1c1ccccc1 [LONIPHENYRUVIRIDOSIDE A] | < 30 | inactive | inactive | inactive | inactive | inactive | inactive | inactive | inactive | inactive
14 | inactive | 25.8 | C=C[C@H]1[C@H](O[C@@H]2O[C@H](CO)[C@@H](O)[C@H](O)[C@H]2O)OC=C2C(=O)O[C@@H](/C(=C(/O)C(=O)O)c3ccccc3)C[C@H]21 [LONIPHENYRUVIRIDOSIDE B] | < 30 | inactive | inactive | inactive | inactive | inactive | inactive | inactive | inactive | inactive
15 | inactive | 30.9 | C=C[C@H]1[C@H](O[C@@H]2O[C@H](CO)[C@@H](O)[C@H](O)[C@H]2O)OC=C2C(=O)O[C@H](/C(=C(/O)C(=O)O)c3ccccc3)C[C@@H]21 [LONIPHENYRUVIRIDOSIDE C] | < 30 | inactive | inactive | inactive | inactive | inactive | inactive | inactive | inactive | inactive

Reference: ChEMBL document CHEMBL1926618, “Homosecoiridoids from the flower buds of Lonicera japonica” (2011)
